From ChEMBL document CHEMBL4689842, “EUbOPEN Chemogenomics Library wave 1” (2021)
Several values for one entry are separate records, joined by “and”; a condition that tells them apart may be missing. Equal values may be shown once.

System: Fibroblast
Test: Multiplex assay against human fibroblast
Assay type: toxicity, cell-based
In short: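 At seeding, live cells were stained with Hoechst33342, BioTracker Green Microtubule Cytoskeleton Dye, MitoTracker Red and Annexin V Alexa Fluor 680. After compound addition they were imaged on a CQ1 microscope at 37°C and 5% CO2, and CellPathfinder machine-learning gating sorted them into Hoechst high-intensity objects or normal cells, with normal cells further split into healthy, pyknosed or fragmented nuclei and pyknosed cells into mitotic or apoptotic. Tubulin, mitochondrial-mass and membrane-permeability phenotypes are given as per cents of cells with healthy nuclei.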

[1] = 12 h, 1 µM, compound concentration 1 uM, replicate 1
[2] = 12 h, 1 µM, compound concentration 1 uM, replicate 2
[3] = 24 h, 1 µM, compound concentration 1 uM, replicate 1
[4] = 24 h, 1 µM, compound concentration 1 uM, replicate 2
[5] = 12 h, 10 µM, compound concentration 10 uM, replicate 1
[6] = 12 h, 10 µM, compound concentration 10 uM, replicate 2
[7] = 24 h, 10 µM, compound concentration 10 uM, replicate 1
[8] = 24 h, 10 µM, compound concentration 10 uM, replicate 2

Cc1cc(C)c(-n2ccn3nc(-c4cccnc4)cc23)cc1NC(=O)c1cc(C#N)cc(S(F)(F)(F)(F)F)c1 [BAY-826]
Population Apoptotic (%) [1]: 67% and 71% | Population Fragmented Nuclei (%) [1]: 37% and 21% | Population Healthy Nuclei (%) [1]: 48% and 63% | Population Hoechst High Intensity Objects (%) [1]: 11% and 19% | Population Mitochondria Different-Phenotype (%) [1]: 3% and 8% | Population Mitotic Cells (%) [1]: 32% and 28% | Population Normal (%) [1]: 88% and 80% | Population Pyknosed Nuclei (%) [1]: 14% and 15% | Total Cell Count [1]: 241 and 313 | Population Apoptotic (%) [2]: 50% and 91% | Population Fragmented Nuclei (%) [2]: 55% and 58% | Population Healthy Nuclei (%) [2]: 37% and 19% | Population Hoechst High Intensity Objects (%) [2]: 23% and 34% | Population Membrane Permeable-Phenotype (%) [2]: 20% and 36% | Population Normal (%) [2]: 76% and 65% | Population Pyknosed Nuclei (%) [2]: 7% and 21% | Population Tubulin-Different-Phenotype (%) [2]: 30% and 54% | Total Cell Count [2]: 71 and 85 | Population Apoptotic (%) [3]: 52% and 37% | Population Fragmented Nuclei (%) [3]: 23% and 21% | Population Healthy Nuclei (%) [3]: 54% and 63% | Population Hoechst High Intensity Objects (%) [3]: 12% and 18% | Population Mitochondria Different-Phenotype (%) [3]: 8% and 4% | Population Mitotic Cells (%) [3]: 47% and 62% | Population Normal (%) [3]: 87% and 81% | Population Pyknosed Nuclei (%) [3]: 21% and 14% | Total Cell Count [3]: 231 and 326 | Population Fragmented Nuclei (%) [4]: 54% and 59% | Population Healthy Nuclei (%) [4]: 35% and 19% | Population Hoechst High Intensity Objects (%) [4]: 36% and 28% | Population Normal (%) [4]: 64% and 71% | Population Pyknosed Nuclei (%) [4]: 10% and 20% | Population Tubulin-Different-Phenotype (%) [4]: 29% and 58% | Total Cell Count [4]: 75 and 87

CNC(=O)Nc1ccc2c(c1)[C@@]1(CC2)OC(=O)N(CC(=O)N(Cc2ccc(F)cc2)[C@@H](C)C(F)(F)F)C1=O [A-486]
Population Apoptotic (%) [1]: 68% | Population Fragmented Nuclei (%) [1]: 21% | Population Healthy Nuclei (%) [1]: 60% | Population Hoechst High Intensity Objects (%) [1]: 9% | Population Membrane Permeable-Phenotype (%) [1]: 31% | Population Mitochondria Different-Phenotype (%) [1]: 4% | Population Mitotic Cells (%) [1]: 31% | Population Normal (%) [1]: 90% | Population Pyknosed Nuclei (%) [1]: 18% | Population Tubulin-Different-Phenotype (%) [1]: 55% | Total Cell Count [1]: 291 | Population Apoptotic (%) [2]: 75% | Population Fragmented Nuclei (%) [2]: 57% | Population Healthy Nuclei (%) [2]: 21% | Population Hoechst High Intensity Objects (%) [2]: 34% | Population Membrane Permeable-Phenotype (%) [2]: 41% | Population Mitochondria Different-Phenotype (%) [2]: 8% | Population Mitotic Cells (%) [2]: 25% | Population Normal (%) [2]: 65% | Population Pyknosed Nuclei (%) [2]: 21% | Population Tubulin-Different-Phenotype (%) [2]: 91% | Total Cell Count [2]: 87 | Population Apoptotic (%) [5]: 55% | Population Fragmented Nuclei (%) [5]: 24% | Population Healthy Nuclei (%) [5]: 61% | Population Hoechst High Intensity Objects (%) [5]: 14% | Population Membrane Permeable-Phenotype (%) [5]: 7% | Population Mitochondria Different-Phenotype (%) [5]: 5% | Population Mitotic Cells (%) [5]: 45% | Population Normal (%) [5]: 85% | Population Pyknosed Nuclei (%) [5]: 14% | Population Tubulin-Different-Phenotype (%) [5]: 7% | Total Cell Count [5]: 160 | Population Apoptotic (%) [6]: 33% | Population Fragmented Nuclei (%) [6]: 57% | Population Healthy Nuclei (%) [6]: 37% | Population Hoechst High Intensity Objects (%) [6]: 29% | Population Membrane Permeable-Phenotype (%) [6]: 15% | Population Mitochondria Different-Phenotype (%) [6]: 10% | Population Mitotic Cells (%) [6]: 66% | Population Normal (%) [6]: 70% | Population Pyknosed Nuclei (%) [6]: 5% | Population Tubulin-Different-Phenotype (%) [6]: 45% | Total Cell Count [6]: 77 | Population Apoptotic (%) [3]: 56% | Population Fragmented Nuclei (%) [3]: 23% | Population Healthy Nuclei (%) [3]: 59% | Population Hoechst High Intensity Objects (%) [3]: 14% | Population Membrane Permeable-Phenotype (%) [3]: 17% | Population Mitochondria Different-Phenotype (%) [3]: 6% | Population Mitotic Cells (%) [3]: 43% | Population Normal (%) [3]: 85% | Population Pyknosed Nuclei (%) [3]: 17% | Population Tubulin-Different-Phenotype (%) [3]: 46% | Total Cell Count [3]: 300 | Population Apoptotic (%) [4]: 71% | Population Fragmented Nuclei (%) [4]: 63% | Population Healthy Nuclei (%) [4]: 23% | Population Hoechst High Intensity Objects (%) [4]: 33% | Population Membrane Permeable-Phenotype (%) [4]: 50% | Population Mitochondria Different-Phenotype (%) [4]: 16% | Population Mitotic Cells (%) [4]: 28% | Population Normal (%) [4]: 66% | Population Pyknosed Nuclei (%) [4]: 13% | Population Tubulin-Different-Phenotype (%) [4]: 66% | Total Cell Count [4]: 78 | Population Apoptotic (%) [7]: 60% | Population Fragmented Nuclei (%) [7]: 30% | Population Healthy Nuclei (%) [7]: 53% | Population Hoechst High Intensity Objects (%) [7]: 14% | Population Membrane Permeable-Phenotype (%) [7]: 12% | Population Mitochondria Different-Phenotype (%) [7]: 1% | Population Mitotic Cells (%) [7]: 39% | Population Normal (%) [7]: 85% | Population Pyknosed Nuclei (%) [7]: 15% | Population Tubulin-Different-Phenotype (%) [7]: 8% | Total Cell Count [7]: 177 | Population Apoptotic (%) [8]: 100% | Population Fragmented Nuclei (%) [8]: 56% | Population Healthy Nuclei (%) [8]: 40% | Population Hoechst High Intensity Objects (%) [8]: 38% | Population Membrane Permeable-Phenotype (%) [8]: 25% | Population Mitochondria Different-Phenotype (%) [8]: 0% | Population Mitotic Cells (%) [8]: 0% | Population Normal (%) [8]: 61% | Population Pyknosed Nuclei (%) [8]: 4% | Population Tubulin-Different-Phenotype (%) [8]: 10% | Total Cell Count [8]: 81
